This is one part of a sample in which hits are shown more often than they occur.
N-glyco inh: blocks N-linked glycosylation in D54 reporter cells | D54 ERlucT glycosylation luciferase reporter, 24 h; percent of 100 nM tunicamycin response | reporter increase, % at 12.5 µM | 0.23% of 360,000 active;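 active means mean luciferase reporter signal, scaled so untreated is 0 and the glycosylation-blocking control 100, at or above a set limit in every replicate; inconclusive means mean reaches the limit but not every replicate does; inactive means mean below the limit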;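 further: luciferase carries N-glycosylation sites so blocking glycosylation raises the light; 0% = median of neutral control wells and 100% = median of 100 nM tunicamycin wells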
ALR inh: blocks human ALR sulfhydryl oxidase activity; 3.8% of 290,000 active; P55789; inhibition, % (concentration not given with the values); purified ALR, DTT oxidation, H2O2 HRP-luminol luminescence; AID 485317;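 active means mean replicate inhibition above about 79%, with every replicate also reaching it, limit read from the data; inconclusive means only one of the two criteria met; inactive means mean below limit and not every replicate reaching it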
Target sequence (P55789 whole entry, looked up): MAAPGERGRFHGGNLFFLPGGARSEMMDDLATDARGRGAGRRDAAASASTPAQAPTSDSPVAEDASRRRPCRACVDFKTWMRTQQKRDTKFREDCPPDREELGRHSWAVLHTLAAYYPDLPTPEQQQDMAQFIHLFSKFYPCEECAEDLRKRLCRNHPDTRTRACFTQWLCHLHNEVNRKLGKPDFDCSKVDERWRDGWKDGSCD
T cell modulator: T cell immune modulation candidate. response (vesicle binding), % at 7 µM. 2C CD8+ T cell-vesicle binding, flow cytometry; stronger effect = lower value. 0.068% of 330,000 active. AID 2052;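 active means response, share of CD8 T cells binding vesicles, and their 90th percentile fluorescence all below set limits, cut at about 80% in these data, passing the limit was not always enough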;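 further: values below 100% mean blocked vesicle binding to the CD8+ T cells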
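Test system: purified 2C TCR transgenic mouse naive CD8+ T cells. Probe or stimulus: QL9-peptide-loaded Drosophila micro-vesicles bearing Ld, ICAM-1 and B7-1. Incubation: binding step 1.5 h, 37 °C, antibody labelling 20 min, ice. Measured by: flow cytometry of vesicle-bound cells.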
* = called active by the depositor; i = inactive; u = inconclusive; x = no result shown.

SMILES	N-glyco inh	ALR inh	T cell modulator
CCOCCn1c(CN2CCN(c3ccc(F)cc3)CC2)nc2c1c(=O)n(C)c(=O)n2C	-2.6	98.5*	215.5
OCCN(CCO)CC(O)Cn1c2ccccc2c2ccccc21 (configuration not stated)	-2.2	-12.5	125.0
CC(C)(C)C(=O)NCc1ccc(C(=O)CSc2nnc(-c3ccncc3)n2C2CC2)s1	-1.2	x	x
CC1=CC(C)(C)N2C(=O)C(=Nc3ccc(O)cc3)c3cccc1c32	1.6	96.9*	62.1
CN(C)CCNc1c(N)c(=O)oc2ccccc12	3.4	2.0	134.7
C=C(C)CNC(=S)N/N=C/c1ccc(N2CCOCC2)cc1	-2.2	u	183.7
CC1=C(C(=O)OCCBr)C(c2cccc3ccccc23)NC(=O)N1 (configuration not stated)	0.3	-18.4	158.3
CS(=O)(=O)c1ccccc1-c1nnc(NC(=O)C2=COCCO2)o1	4.1	x	492.7
Nc1ccc(S(=O)(=O)c2ccccc2)nc1	1.3	x	176.4
CCCCOc1ccc(-c2c(C#N)c(N)[nH]c(=S)c2C#N)cc1	2.2	87.9*	320.9
S=c1[nH]nc(CSc2nc3ccccc3s2)o1	-0.5	99.1*	285.9
CCn1c(N)nc2ccccc21	-1.0	20.4	461.4
COc1cccc(/C=N/NC(=O)CCn2nnc3ccccc32)c1	-1.3	19.3	133.7
O=C(O)c1ccc(-c2nc(-c3cccc(C(F)(F)F)c3)cs2)cc1	4.6	x	x
COc1ccc(-n2c(-c3cnccn3)n[nH]c2=S)cc1	0.8	90.3*	272.9
S=C(NCC1CCCO1)Nc1cccc(Cl)c1 (configuration not stated)	-0.9	-6.2	309.9
Oc1ccc(-c2nc3cnccn3c2Nc2ccc3c(c2)OCCO3)cc1	10.8	98.9*	i
CC(C)C(NC(=O)C1CCCCC1)C(=O)NC1CCCC(C)C1C (configuration not stated)	2.7	-4.7	428.2
Clc1cccc(CSc2nnc(-c3cccnc3)n2Cc2ccco2)c1	-2.5	3.2	325.5
CCOc1ccc(C(=O)CCC(=O)N(CC)CC(=O)NCc2cccs2)cc1	1.3	10.5	333.3
CCOC(=O)C(=NC1CCS(=O)(=O)C1)NNc1ccc(Br)cc1 (configuration not stated)	1.9	99.3*	608.7
O=C(/C=C/c1cccnc1)c1ccc([N+](=O)[O-])cc1	34.6*	-9.1	274.1
CCc1ccc(NC(=O)CSc2nccn(-c3ccc4c(c3)OCCO4)c2=O)cc1	-2.2	x	x
O=C(NC1CCCc2c1cnn2-c1ccc(F)cc1F)c1ccccc1N1CCOCC1 (configuration not stated)	0.0	-0.7	248.0
COc1cccc(-c2nc(CS(=O)(=O)CC(=O)NCCC(C)C)c(C)o2)c1	1.1	24.6	557.7
SMILES	N-glyco inh	ALR inh	T cell modulator
COC(=O)C[C@@H]1C[C@@H]2c3cc(NS(=O)(=O)c4ccccc4)ccc3O[C@@H]2[C@@H](CO)O1	-0.2	x	x
O=C(CSc1nc2nn(-c3ccccc3)c(=O)c-2c2n1CCCCC2)c1ccc(O)c(O)c1	1.4	91.6*	297.3
CN(C)CCCn1c(SCC(=O)Nc2nc(-c3cccc(Br)c3)cs2)nc2ccccc2c1=O	-8.7	99.2*	364.7
O=C(Nc1ccc2c(c1)CCC2)c1ccccc1	-13.4	93.2*	313.8
CCNC(=S)N(CCc1c(C)[nH]c2ccc(Cl)cc12)Cc1ccco1	-4.3	31.2	456.0
Nc1nnnn1/N=C/c1ccc(O)cc1	2.9	95.7*	358.1
Cc1[nH]c2ccccc2c1-c1nc2ccccc2[nH]1	6.9	89.3*	455.4
CCCCn1c(N)c(N(Cc2ccccc2OC)C(=O)CN2C(=O)NC(C)(c3ccccc3)C2=O)c(=O)[nH]c1=O (configuration not stated)	-0.4	-12.1	229.8
O=C(c1cnn2c(C(F)(F)F)cc(-c3ccc(F)cc3)nc12)N1CCc2ccccc2C1	-6.3	-9.5	398.2
Cn1c(SCc2n[nH]c(=S)n2-c2ccccc2)nnc1-c1ccccc1	1.0	37.2	227.4
O=C(NCCc1ccccc1)C1CCC(CNS(=O)(=O)c2cccs2)CC1 (configuration not stated)	-4.4	-20.3	95.4
Cc1ccn2cc(-c3cccc([N+](=O)[O-])c3)nc2c1	-17.8	90.6*	667.4
COc1cccc([C@@H]2Oc3ccc(OC)cc3C(=O)[C@H]2O)c1	-17.8	-0.2	x
C[C@H]1CN([C@@H](C)CO)C(=O)Cc2cc(NC(=O)Cc3ccccc3)ccc2O[C@H]1CN(C)C(=O)Nc1cccc2ccccc12	0.8	-27.0	675.0
Oc1cccc(Nc2nc(-c3ccccc3Cl)nc3ccccc23)c1	4.5	87.9*	248.0
O=C(Nc1ccc2nc(N3CCOCC3)sc2c1)c1cc2ccccc2o1	-5.6	x	x
Cc1occc1C(=O)Nc1c(Cl)cccc1Cl	1.3	2.8	614.7
Brc1ccc2nc(C3CCCCC3)c(CC3CCCCC3)n2c1	-7.9	x	x
